Reference: ChEMBL document CHEMBL3244412, “Benzopyrones. 14. Synthesis and antiallergic properties of some N-tetrazolylcarboxamides and related compounds” (1978)
Values after ≈ are worked out from the molar mass of the structure shown.

Legend:
[1] = Antianaphylactic activity in rat mast cells assessed as inhibition of DNP-ovalbumin-induced histamine release after 15 mins by superfusion assay; format: functional; details: Mast cell, 0.25 h, read-out: ED50 (the source's name)
In short: (§1)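 Peritoneal and pleural cells from male albino rats were washed, sensitized with 1:10 rat reaginic anti-DNP-ovalbumin serum for 2 h at 37 °C, and resuspended at 1.2-1.7 × 10⁵ mast cells/mL. Compound and DNP-ovalbumin were added together and incubated for 15 min at 37 °C. Supernatant (free) and lysed-cell (residual) histamine were assayed by guinea pig ileum superfusion bioassay. Inhibition of net histamine release was used to derive EC50 from dose ranging against the reference compound.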

[2] = Antianaphylactic activity in rat mast cells assessed as inhibition of DNP-ovalbumin-induced histamine release after 15 mins by superfusion assay relative to 4-oxo-N-(5-tetrazolyl)-4H-l-benzopyran-2-carboxamide; format: functional, Mast cell; in short: as §1
[3] = tested on: Rattus norvegicus; test: Antiallergic activity in rat assessed as inhibition of DNP-ovalbumin-induced passive cutaneous anaphylaxis at 1 mg/kg, iv after 30 mins relative to control; format: functional; details: for inhibition in vivo at 1 mg/kg: Rattus norvegicus, iv, 0.5 h
In short: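 Female albino rats (groups of four) were shaved and sensitized by dorsal intradermal injection of 0.1 mL diluted rat reaginic anti-DNP-ovalbumin serum, raised with Bordetella pertussis adjuvant. After 48 h they were challenged iv with 2 mg DNP-ovalbumin in 0.5 mL 1% Evans blue/saline, with the compound given iv in aqueous solution at the same time. After 30 min, skin weals were scored visually on a 5-point scale; % inhibition was taken versus vehicle controls.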

| Compound | EC50 [1] [µg/mL] | fold change (potency relative to reference compound) [2] | inhibition in vivo at 1 mg/kg [3] [%] | inhibition (INH) [3] [%] |
| --- | --- | --- | --- | --- |
| O=C(NCCO)c1ccc2oc(C(=O)NCCO)cc(=O)c2c1 | > 18 | <0.005 | 15 |  |
| O=C(Nc1nnn[nH]1)c1coc2ccccc2c1=O | 0.033 (≈ 0.128 µM) | 0.48 | 65 |  |
| Cc1ccc2oc(C(=O)O)c(-c3ccccc3)c(=O)c2c1 | > 18 | <0.005 | 0 |  |
| O=C(Nc1nnn[nH]1)c1cc(=O)c2cc(Cl)ccc2o1 | 0.75 (≈ 2.57 µM) | 0.12 | 65 |  |
| Cn1nnc(NC(=O)c2cc(=O)c3ccccc3o2)n1 |  |  | 25 |  |
| O=C(O)c1ccc2occc(=O)c2c1 | > 18 | <0.005 | 0 |  |
| O=C([O-])c1cc(=O)c2c(OCC(O)COc3cccc4oc(C(=O)[O-])cc(=O)c34)cccc2o1.[Na+].[Na+] [CROMOLYN SODIUM] | 2.55 | 0.02 | 40 |  |
| NCCCO.O=C(Nc1nnn[nH]1)c1oc2ccccc2c(=O)c1NCCCO | 0.024 | 0.67 | 100 |  |
| O=C(O)CCCCCNC(=O)c1cc(=O)c2ccccc2o1 | > 18 | <0.005 | 0 |  |
| O=C(Nc1nnn[nH]1)c1cc(=O)c2cc(-c3nnn[nH]3)ccc2o1 | 0.1 (≈ 0.307 µM) | 0.85 | 70 |  |
| O=C(/C=C/c1coc2ccccc2c1=O)Nc1nnn[nH]1 | 6 (≈ 21.2 µM) | <0.005 | 65 |  |
| O=C(O)CNC(=O)c1ccc2oc(C(=O)NCC(=O)O)cc(=O)c2c1 | > 18 | <0.005 | 10 |  |
| O=C(Nc1nc[nH]n1)c1cc(=O)c2ccccc2o1 | 5 (≈ 19.5 µM) | 0.002 | 0 |  |
| O=C(Nc1nnn[nH]1)c1ccc2occc(=O)c2c1 | 0.7 (≈ 2.72 µM) | 0.08 | 35 |  |
| CN1CCN(C(=O)c2coc3ccccc3c2=O)CC1.Cl | 14 | 0.007 | 20 |  |
| O=C(Nc1nnn[nH]1)c1cc2ccccc2c(=O)o1 | > 18 | <0.005 | 0 |  |
| O=C(Nc1nnn[nH]1)c1ccc2oc(-c3nnn[nH]3)cc(=O)c2c1 | 0.055 (≈ 0.169 µM) | 1 | 70 |  |
| Cc1ccc2c(=O)cc(C(=O)Nc3nnn[nH]3)oc2c1.NCCO | 0.16 | 0.75 |  | 80 |
| Cn1nnnc1NC(=O)c1cc(=O)c2ccccc2o1 | > 18 | <0.005 | 0 |  |
| O=C(Nc1nnn[nH]1)c1cc(=O)c2cc([N+](=O)[O-])ccc2o1 | 5.5 (≈ 18.2 µM) | 0.01 | 15 |  |
| N#Cc1ccc2oc(C(=O)Nc3nnn[nH]3)cc(=O)c2c1 | 2.3 (≈ 8.15 µM) | 0.03 | 100 |  |
| CNc1c(C(=O)Nc2nnn[nH]2)oc2ccccc2c1=O | 0.4 (≈ 1.4 µM) | 0.04 | 100 |  |
| CN1CCN(C(=O)/C=C/c2coc3ccccc3c2=O)CC1 | > 18 | <0.005 | 0 |  |

| Compound | EC50 [1] [µg/mL] | fold change (potency relative to reference compound) [2] | inhibition in vivo at 1 mg/kg [3] [%] | inhibition (INH) [3] [%] |
| --- | --- | --- | --- | --- |
| Cc1ccc2oc(C(=O)Nc3nnn[nH]3)cc(=O)c2c1 | 0.075 (≈ 0.277 µM) | 1.2 | 75 |  |
| NC(=O)c1cc(=O)c2ccc(O)c(N)c2o1 | > 18 | <0.005 | 15 |  |
| Cc1ccc2oc(C(=O)Nc3nnn[nH]3)c(-c3ccccc3)c(=O)c2c1 | 8 (≈ 23 µM) | 0.005 | 50 |  |
| O=C(Nc1nnn[nH]1)c1ccc2oc(C(=O)Nc3nnn[nH]3)cc(=O)c2c1 | 0.55 (≈ 1.49 µM) | 0.1 | 100 |  |
| Cc1c(C(=O)Nc2nnn[nH]2)oc2ccccc2c1=O | 0.4 (≈ 1.47 µM) | 1 | 70 |  |
| O=C(O)CCNC(=O)c1cc(=O)c2ccccc2o1 | > 18 | <0.005 | 0 |  |
| Cc1oc2ccc(S(=O)(=O)Nc3nnn[nH]3)cc2c(=O)c1C | > 18 | <0.005 | 20 |  |
| CN1CCN(C(=O)c2cc(=O)c3ccccc3o2)CC1.Cl | > 18 | <0.005 | 0 |  |
| O=C(O)c1coc2ccccc2c1=O | > 18 | <0.005 | 20 |  |
| O=C(Nc1nnn[nH]1)c1oc2ccccc2c(=O)c1NCCO | 0.085 (≈ 0.269 µM) | 0.18 | 100 |  |
| O=C(Nc1nnn[nH]1)c1oc2ccccc2c(=O)c1N1CCOCC1 | > 18 | <0.005 | 10 |  |
| NC(=O)c1cc(=O)c2cc(N)ccc2o1 | > 18 | <0.005 | 10 |  |
| CCOC(=O)C(=O)Nc1ccc2oc(C(=O)OCC)cc(=O)c2c1 | 12 (≈ 36 µM) | 0.005 | 65 |  |
| O=c1c(/C=N/O)coc2ccccc12 | > 18 | 0.0006 | 25 |  |
| O=C(Nc1nnn[nH]1)c1cc(=O)c2ccc(O)cc2o1 | 0.11 (≈ 0.403 µM) | 0.77 | 65 |  |
| COc1ccc2c(=O)c(-c3ccccc3)c(C(=O)Nc3nnn[nH]3)oc2c1 | > 18 | <0.005 | 25 |  |
| CN(C(=O)c1cc(=O)c2ccccc2o1)c1nnn[nH]1 | > 18 | <0.005 | 0 |  |
| O=C(O)CCCNC(=O)c1cc(=O)c2ccccc2o1 | > 18 | <0.005 | 0 |  |
| O=C(Nc1nnn[nH]1)c1coc(=O)c2ccccc12 | > 18 | <0.005 | 0 |  |
| COc1ccc2c(=O)cc(C(=O)Nc3nnn[nH]3)oc2c1 | 0.048 (≈ 0.167 µM) | 1.8 | 75 |  |
| O=C(Nc1nccs1)c1cc(=O)c2ccccc2o1 | > 18 | <0.005 | 15 |  |
| CCOC(=O)c1cc(=O)c2cc(NC(=O)Cc3nnn[nH]3)ccc2o1 | 11 (≈ 32 µM) | 0.005 | 65 |  |
| Cc1ccc2c(=O)cc(C(=O)Nc3nnn[nH]3)oc2c1 | 0.58 (≈ 2.14 µM) | 0.19 | 75 |  |
